Data set [1] has as its target T1, Protein disulfide-isomerase (Homo sapiens, UniProt P07237). Description: Binding affinity to recombinant human wild-type N-terminal His-tagged PDIA1 expressed in Escherichia coli strain BL21(DE3) assessed as change in melting temperature at 100 uM by ROX dye based thermal shift assay.
Target sequence in this assay (P07237 18-508 limits assumed): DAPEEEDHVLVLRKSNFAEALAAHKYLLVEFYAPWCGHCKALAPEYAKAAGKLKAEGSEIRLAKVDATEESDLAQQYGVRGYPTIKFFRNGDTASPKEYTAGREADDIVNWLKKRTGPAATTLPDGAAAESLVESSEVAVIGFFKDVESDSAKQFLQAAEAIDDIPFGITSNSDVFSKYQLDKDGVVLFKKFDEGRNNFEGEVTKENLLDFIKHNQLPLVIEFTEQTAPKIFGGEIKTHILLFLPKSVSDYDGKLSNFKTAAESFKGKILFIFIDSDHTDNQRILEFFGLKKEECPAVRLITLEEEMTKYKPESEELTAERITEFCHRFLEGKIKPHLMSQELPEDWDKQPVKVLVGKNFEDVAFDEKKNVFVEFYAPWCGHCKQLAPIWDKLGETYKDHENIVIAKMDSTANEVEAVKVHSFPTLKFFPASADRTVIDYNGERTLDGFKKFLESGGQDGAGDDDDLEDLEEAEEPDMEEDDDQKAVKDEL
Data set [2] has as its system U-87 MG. Description: Cytotoxicity against human U-87 MG cells assessed as growth inhibition at 30 uM measured after 72 hrs by MTT assay relative to control. The format is functional, U-87MG ATCC. The settings on record: read-out: GI. The essentials: (§1)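 Single-concentration screen: percent inhibition of cell growth at 30 μM in U-87 MG and MIA PaCa-2 cells by MTT.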
Background: Formazan colour is commonly taken as a measure of viable cells.

Data set [3] has as its target T1, Protein disulfide-isomerase. Description: Irreversible inhibition of recombinant human wild-type N-terminal His-tagged PDIA1 expressed in Escherichia coli strain BL21(DE3) at 400 uM using bovine insulin as substrate preincubated for 30 mins followed by 100-fold dilution substrate addition further incubated for 1 hr and subsequent substrate addition. The settings on record: time 1.5 hrs.
Target sequence in this assay (P07237 18-508 limits assumed): as above

The target is the same in data set [4]. Description: Inhibition of recombinant human wild-type N-terminal His-tagged PDIA1 expressed in Escherichia coli strain BL21(DE3) at 10 uM using bovine insulin as substrate […]. The essentials: (§2)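 Compound incubated with N-acetyl cysteine before addition to the PDI reductase assay with PDIA1, at a final compound concentration of 10 μM.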
Target sequence in this assay (P07237 18-508 limits assumed): as above
The target is the same in data set [5]. Nature of the data set: Inhibition of recombinant human wild-type N-terminal His-tagged PDIA1 expressed in Escherichia coli strain BL21(DE3) at 10 uM using bovine insulin as substrate preincubated for 1 hr followed by substrate addition in presence of N-acetyl cysteine. The essentials: as §2
Target sequence in this assay (P07237 18-508 limits assumed): as above
Data set [6] has as its system MIA PaCa-2. Nature of the data set: Cytotoxicity against human MIA PaCa-2 cells assessed as growth inhibition at 30 uM measured after 72 hrs by MTT assay relative to control. The format is functional. The settings on record: read-out: GI. Summed up:
as §1

Data set [7] concerns the target T1, Protein disulfide-isomerase. Nature of the data set: Inhibition of recombinant human wild-type N-terminal His-tagged PDIA1 expressed in Escherichia coli strain BL21(DE3) using bovine insulin as substrate preincubated for 1 hr followed by substrate addition. Summed up: (§3)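 IC50 from dose-response curves; PDI reductase assay for enzyme, MTT in U-87 MG cells for cytotoxicity; mean ± SD of at least three independent experiments.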
Target sequence in this assay (P07237 whole entry): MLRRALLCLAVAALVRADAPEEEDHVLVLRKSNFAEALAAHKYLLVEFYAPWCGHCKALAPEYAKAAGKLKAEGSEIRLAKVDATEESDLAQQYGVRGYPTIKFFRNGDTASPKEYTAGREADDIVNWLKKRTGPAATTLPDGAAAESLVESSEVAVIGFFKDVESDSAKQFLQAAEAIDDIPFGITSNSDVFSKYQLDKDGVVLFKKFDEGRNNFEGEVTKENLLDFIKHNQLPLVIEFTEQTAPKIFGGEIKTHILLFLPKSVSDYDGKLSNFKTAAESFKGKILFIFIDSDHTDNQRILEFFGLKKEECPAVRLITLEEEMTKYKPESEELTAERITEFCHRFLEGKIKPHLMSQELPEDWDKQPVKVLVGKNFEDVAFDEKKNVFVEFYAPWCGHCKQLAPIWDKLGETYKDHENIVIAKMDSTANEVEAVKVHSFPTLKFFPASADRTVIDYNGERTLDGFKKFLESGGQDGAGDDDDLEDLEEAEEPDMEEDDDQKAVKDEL

Data set [8] concerns U-87 MG. Description: Cytotoxicity against human U-87 MG cells assessed as growth inhibition measured after 72 hrs by MTT assay. The data set is classed as functional, cell-based, U-87MG ATCC. The essentials:
as §3

Data set [9] deals with Protein disulfide-isomerase (Homo sapiens), P07237 [H256A]. Description: Inhibition of recombinant human wild-type N-terminal His-tagged PDIA1 H256A mutant expressed in Escherichia coli strain BL21(DE3) using bovine insulin as substrate preincubated for 1 hr followed by substrate addition.
In data set [10] the target is T1, Protein disulfide-isomerase. Nature of the data set: Inhibition of recombinant human wild-type N-terminal His-tagged PDIA1 expressed in Escherichia coli strain BL21(DE3) at 40 uM using bovine insulin as substrate preincubated for 1 hr followed by substrate addition relative to control.
Target sequence in this assay (P07237 18-508 limits assumed): as the sequence (P07237 18-508 limits assumed) above
Data set [11] shares this target. Nature of the data set: Displacement of ANS from recombinant human wild-type N-terminal His-tagged PDIA1 expressed in Escherichia coli strain BL21(DE3) at 100 uM measured after 1 hr by fluorescence assay.
Target sequence in this assay (P07237 18-508 limits assumed): as above
For data set [12] the target is unchanged. Nature of the data set: Inhibition of recombinant human wild-type N-terminal His-tagged PDIA1 expressed in Escherichia coli strain BL21(DE3) at 10 uM using bovine insulin as substrate preincubated for 1 hr followed by substrate addition in presence of glutathione. The essentials: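 Glutathione added to the PDI reaction buffer before 10 μM compound; screening done with 5 mM GSH, reductase assay DTT at 500 μM.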

Data set [13] deals with U-87 MG. Description: Inhibition of colony formation in BSO-treated human U-87 MG cells at 0.3 to 10 uM measured after 10 to 14 days by crystal violet staining based assay. The format is functional, cell-based. The settings on record: U-87MG ATCC, dose microM 0.3-10, time day 10-14. Summed up: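 U-87 MG cells pretreated with BSO for 24 hours before compound addition; read-out by colony formation assay.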

For data set [14], the target named is T1, Protein disulfide-isomerase. Description: Binding affinity to recombinant human wild-type N-terminal His-tagged PDIA1 expressed in Escherichia coli strain BL21(DE3) at 20 uM measured after 24 hrs in presence of BSA by SDS PAGE analysis.
The target in data set [15] is T2, Albumin (Bos taurus, UniProt P02769). Description: Binding affinity to fetal bovine serum albumin at 20 uM measured after overnight incubation in presence of cell free DMEM medium by gel based assay. The format is ADME. The settings on record: cattle.
A short description of data set [16]: Drug uptake in human A 172 cell nucleus at 10 uM measured after 24 hrs by PDI antibody/DAPI staining based confocal microscopic analysis. The format is ADME, subcellular. The settings on record: a 172, 24 h.
Data set [17] in a line: Drug uptake in human A 172 cell endoplasmic reticulum at 10 uM measured after 24 hrs by PDI antibody/DAPI staining based confocal microscopic analysis. The format is ADME, subcellular. The settings on record: a 172, 24 h.
Data set [18] concerns the target T1, Protein disulfide-isomerase. Description: Binding affinity to PDIA1 in human U-87 MG cells at 5 uM measured after 24 hrs in presence of DTT by coomassie staining GFP channel based Western blot assay. The format is cell-based.
Data set [19] addresses T2, Albumin. Nature of the data set: Binding affinity to BSA at 100 uM measured after overnight incubation by coomassie staining GFP channel based Western blot assay. The data set is classed as ADME, cell-free. The settings on record: cattle, serum.
Data set [20] is described as follows: Drug uptake in human A 172 cell cytoplasm at 10 uM measured after 24 hrs by PDI antibody/DAPI staining based confocal microscopic analysis. The format is ADME, subcellular. The settings on record: a 172, 24 h.
The target in data set [21] is T1, Protein disulfide-isomerase. Description: Binding affinity to PDIA1 in human U-87 MG cell lysates at 5 uM measured after 24 hrs by PAGE analysis. The format is subcellular.
The subject of data set [22] is U-87MG ATCC. Nature of the data set: Upregulation of NQO1 gene expression in human U-87 MG cells at 20 uM incubated for 4 hrs followed by Bru addition during last 30 mins of incubation by Trizol reagent based gene sequencing analysis. The data set is classed as functional, cell-based.
Data set [23] concerns U-87MG ATCC. Nature of the data set: Upregulation of SLC7A11 gene expression in human U-87 MG cells at 20 uM incubated for 4 hrs followed by Bru addition during last 30 mins of incubation by Trizol reagent based gene sequencing analysis. The format is functional, cell-based.
Data set [24] can be described thus: Effect on total CALR expression in human U-87 MG cells at 20 uM measured after 12 to 48 hrs by Western blot analysis. The data set is classed as ADME, cell-based. The settings on record: u-87mg atcc, time 12-48 hrs.
Data set [25] deals with U-87MG ATCC. Nature of the data set: Upregulation of CALR gene expression in human U-87 MG cells at 20 uM incubated for 4 hrs followed by Bru addition during last 30 mins of incubation by Trizol reagent based gene sequencing analysis. The data set is classed as functional, cell-based.
Data set [26] deals with U-87MG ATCC. Nature of the data set: Upregulation of HSPA5 gene expression in human U-87 MG cells at 20 uM incubated for 4 hrs followed by Bru addition during last 30 mins of incubation by Trizol reagent based gene sequencing analysis. The format is functional, cell-based.
In data set [27] the test system is U-87MG ATCC. Description: Upregulation of MYZAP gene expression in human U-87 MG cells at 20 uM incubated for 4 hrs followed by Bru addition during last 30 mins of incubation by Trizol reagent based gene sequencing analysis. The data set is classed as functional, cell-based.

SMILES strings stand for the structures. Calls of active or inactive are those of the source. The calls are words filed in the database; no cut-off is given here.

T2 sequence (P02769 whole entry): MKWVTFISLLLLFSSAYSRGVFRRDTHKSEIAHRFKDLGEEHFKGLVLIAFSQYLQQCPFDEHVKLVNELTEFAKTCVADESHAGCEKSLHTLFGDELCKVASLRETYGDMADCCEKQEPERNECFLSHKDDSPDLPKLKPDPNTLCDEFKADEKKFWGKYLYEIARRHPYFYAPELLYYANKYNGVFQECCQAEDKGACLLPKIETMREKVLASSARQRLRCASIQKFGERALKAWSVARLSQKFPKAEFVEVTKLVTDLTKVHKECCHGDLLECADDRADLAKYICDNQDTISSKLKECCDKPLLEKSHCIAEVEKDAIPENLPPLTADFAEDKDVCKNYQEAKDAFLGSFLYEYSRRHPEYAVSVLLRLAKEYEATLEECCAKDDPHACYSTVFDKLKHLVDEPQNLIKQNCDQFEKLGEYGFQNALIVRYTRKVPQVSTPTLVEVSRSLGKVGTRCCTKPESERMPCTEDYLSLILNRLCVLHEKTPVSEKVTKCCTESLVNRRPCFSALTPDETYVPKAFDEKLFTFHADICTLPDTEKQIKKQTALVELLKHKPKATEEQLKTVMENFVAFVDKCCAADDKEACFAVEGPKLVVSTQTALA
Chain of Protein disulfide-isomerase (Homo sapiens), P07237 [H256A] (P07237 whole entry H256A): as the sequence (P07237 whole entry) above, with H256A counted along it

In general, ΔTm refers to the shift of the melting midpoint relative to a reference. For orientation: inhibition means the percentage by which the read-out fell short of the control. Broadly, the IC50 is the concentration needed to halve the response being measured. `Oc1c(C(Nc2ccccn2)c2ccc(Cl)cc2)ccc2cccnc12` (centres undefined): the ΔTm in data set [1] was -0.05 °C. Moreover, the inhibition of growth at 30 µM in [2] and in data set [6] was greater than 40% throughout. Further, the inhibition entry in data set [3], in [5], in data set [11] and in data set [12] was “inactive” in each case. Moreover, the inhibition entry in data set [4], in [9] and in data set [13] was “Active” in each case. The 50% inhibitory concentration (IC50) in data set [7] was found to be 170 nM; in data set [8], 10600 nM. The inhibition in data set [10] was 50%.
With `CC1=CC(C)=[N+]2C1=C(c1ccc(C(=O)NCCNC(=O)c3ccc(C(c4cc5c(cc4O)OCO5)N4CCCCC4)cc3)cc1)c1c(C)cc(C)n1[B-]2(F)F` (centres undefined), the outcome in data set [14] and in [21] was Active. Moreover, the results for the Activity result in [15] and in data set [19] were “Active” and “Not Active”, respectively. Besides, the Drug uptake result in data set [16], in data set [17] and in [20] was “Active” in each case. In addition, the half-maximal inhibitory concentration (IC50) in data set [7] was determined as 1370 nM. Besides, the outcome in data set [18] was inactive.
In the case of `Oc1c(C(c2ccncc2)N2CCCCC2)ccc2ccoc12` (centres undefined), the outcome in data set [22], in [23], in [25], in [26] and in data set [27] was Active. Moreover, the IC50 in data set [7] was less than 200 nM. The Activity entry in data set [24] is “Non-Toxic”.
